From ChEMBL document CHEMBL3112515, “Discovery of novel 6,7-disubstituted-4-phenoxyquinoline derivatives bearing 5-(aminomethylene)pyrimidine-2,4,6-trione moiety as c-Met kinase inhibitors” (Bioorg Med Chem, 2014)

How the values were obtained:
[1] = Cytotoxicity against human U87MG cells after 72 hrs by MTT assay; type: functional, cell-based, U-87MG ATCC; settings: U-87 MG
Summary of the method: (§1)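 Cells were grown in MEM with 10% FBS and seeded at about 4×10^3 cells per well, then held 24 h at 37 °C in 5% CO2. Compounds were added and the cells cultured 72 h. MTT was added to 5 µg/mL final for 4 h at 37 °C, and the formazan was dissolved in DMSO. IC50 is the mean of three determinations.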

A549 = experiment: Cytotoxicity against human A549 cells after 72 hrs by MTT assay; type: functional, cell-based; settings: A549, 72 h; summary of the method: as §1
[2] = Cytotoxicity against human MKN45 cells after 72 hrs by MTT assay; settings: MKN-45, 72 h
[3] = Cytotoxicity against human H460 cells after 72 hrs by MTT assay; settings: NCI-H460, 72 h
[4] = molecular target: Hepatocyte growth factor receptor (Homo sapiens, UniProt P08581); experiment: Inhibition of c-Met (unknown origin) using poly (Glu, Tyr) 4:1 after 30 mins by HTRF assay
HT-29 = experiment: Cytotoxicity against human HT-29 cells after 72 hrs by MTT assay; settings: HT-29, 72 h

Compound | IC50 [1] [nM] | IC50 (A549) [nM] | IC50 [2] [nM] | IC50 [3] [nM] | IC50 [4] [nM] | IC50 (HT-29) [nM]
COc1cc(N2C(=O)NC(=O)/C(=C\Nc3ccc(Oc4ccnc5cc(OCCCN6CCCC6)c(OC)cc45)c(F)c3)C2=O)c(OC)cc1Cl | 2800 | 380 | 350 | 710 | 16.8 | 9400
COc1cc2c(Oc3ccc(N/C=C4\C(=O)NC(=O)N(c5ccccc5C(F)(F)F)C4=O)cc3F)ccnc2cc1OCCCN1CCCC1 | – | – | 1400 | 360 | 7.51 | 370
COc1cc2c(Oc3ccc(N/C=C4\C(=O)NC(=O)N(c5ccccc5C(F)(F)F)C4=O)cc3F)ccnc2cc1OCCCN1CCN(C)CC1 | – | – | 3500 | 4200 | 8.14 | 7300
COc1cc2c(Oc3ccc(N/C=C4\C(=O)NC(=O)N(c5c(C)cccc5C)C4=O)cc3F)ccnc2cc1OCCCN1CCCC1 | 1240 | 230 | 900 | 160 | 2.35 | 120
COc1cc2c(Oc3ccc(N/C=C4\C(=O)NC(=O)N(c5ccccc5)C4=O)cc3F)ccnc2cc1OCCCN1CCC(C)CC1 | 1420 | 390 | 46 | 170 | 3.84 | 280
COc1cc2c(Oc3ccc(N/C=C4\C(=O)NC(=O)N(c5ccccc5)C4=O)cc3F)ccnc2cc1OCCCN1CCN(C)CC1 | – | – | 520 | 290 | 3.29 | 190
COc1cc2c(Oc3ccc(N/C=C4\C(=O)NC(=O)N(c5ccc(F)cc5F)C4=O)cc3F)ccnc2cc1OCCCN1CCCCC1 | – | – | 3900 | 1100 | 9.27 | 420
COc1cc2c(Oc3ccc(N/C=C4\C(=O)NC(=O)N(c5ccc(F)cc5)C4=O)cc3F)ccnc2cc1OCCCN1CCCCC1 | – | – | 480 | 160 | 3.64 | 140
COc1cc2c(Oc3ccc(N/C=C4\C(=O)NC(=O)N(c5ccccc5)C4=O)cc3F)ccnc2cc1OCCCN1CCOCC1 | 4800 | 930 | 310 | 260 | 4.57 | 350
COc1cc(N2C(=O)NC(=O)/C(=C\Nc3ccc(Oc4ccnc5cc(OCCCN6CCC(C)CC6)c(OC)cc45)c(F)c3)C2=O)c(OC)cc1Cl | 3400 | 640 | 460 | 570 | 19.2 | 630
COc1cc2c(Oc3ccc(N/C=C4\C(=O)NC(=O)N(c5ccc(C)cc5)C4=O)cc3F)ccnc2cc1OCCCN1CCN(C)CC1 | 3200 | 430 | 160 | 70 | 2.68 | 490
COc1cc2c(Oc3ccc(N/C=C4\C(=O)NC(=O)N(c5ccccc5)C4=O)cc3F)ccnc2cc1OCCCN1CCCC1 | – | – | 210 | 290 | 3.36 | 200
COc1cc2c(Oc3ccc(N/C=C4\C(=O)NC(=O)N(c5ccc(F)c(Cl)c5)C4=O)cc3F)ccnc2cc1OCCCN1CCN(C)CC1 | 750 | 310 | 66 | 76 | 3.15 | 150
COc1cc2c(Oc3ccc(N/C=C4\C(=O)NC(=O)N(c5ccc(C)cc5)C4=O)cc3F)ccnc2cc1OCCCN1CCCCC1 | 1500 | 380 | 190 | 100 | 2.58 | 120
COc1cc2c(Oc3ccc(N/C=C4\C(=O)NC(=O)N(c5ccc(F)c(Cl)c5)C4=O)cc3F)ccnc2cc1OCCCN1CCC(C)CC1 | – | – | 65 | 87 | 4.82 | 150
COc1cc2c(Oc3ccc(N/C=C4\C(=O)NC(=O)N(c5ccc(F)c(Cl)c5)C4=O)cc3F)ccnc2cc1OCCCN1CCCCC1 | 1000 | 180 | 40 | 80 | 3.15 | 200
COc1cc2c(Oc3ccc(N/C=C4\C(=O)NC(=O)N(c5ccccc5C(F)(F)F)C4=O)cc3F)ccnc2cc1OCCCN1CCOCC1 | – | – | 18400 | 2300 | 21.2 | 3700
COc1cc2c(Oc3ccc(N/C=C4\C(=O)NC(=O)N(c5ccc(F)cc5F)C4=O)cc3F)ccnc2cc1OCCCN1CCC(C)CC1 | – | – | 460 | 260 | 16 | 5100
COc1cc2c(Oc3ccc(N/C=C4\C(=O)NC(=O)N(c5ccc(F)cc5)C4=O)cc3F)ccnc2cc1OCCCN1CCCC1 | – | – | 1200 | 620 | 2.68 | 490
COc1cc2c(Oc3ccc(N/C=C4\C(=O)NC(=O)N(c5ccc(F)cc5)C4=O)cc3F)ccnc2cc1OCCCN1CCOCC1 | – | – | 740 | 120 | 3.58 | 240
